MEKK3 PB1 HTS: raises or lowers MEK5 binding to the human MEKK3 PB1 domain. Q99759. bead-based flow cytometry, Alexa488-MEK5 binding to MEKK3; actives lie on both sides; 0 = blocked by unlabeled MEK5, 100 = vehicle. binding response (% of control), % at 10 µM. 290,000 tested, 1.4% active. AID 1529;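 active = binding response more than 3 SD above or below the average of its plate-row segment, actives on both sides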;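 note: Alexa488 bead fluorescence after subtracting the streptavidin-only scavenger bead signal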
Target sequence (Q99759 whole entry, looked up, the tested form may be a part): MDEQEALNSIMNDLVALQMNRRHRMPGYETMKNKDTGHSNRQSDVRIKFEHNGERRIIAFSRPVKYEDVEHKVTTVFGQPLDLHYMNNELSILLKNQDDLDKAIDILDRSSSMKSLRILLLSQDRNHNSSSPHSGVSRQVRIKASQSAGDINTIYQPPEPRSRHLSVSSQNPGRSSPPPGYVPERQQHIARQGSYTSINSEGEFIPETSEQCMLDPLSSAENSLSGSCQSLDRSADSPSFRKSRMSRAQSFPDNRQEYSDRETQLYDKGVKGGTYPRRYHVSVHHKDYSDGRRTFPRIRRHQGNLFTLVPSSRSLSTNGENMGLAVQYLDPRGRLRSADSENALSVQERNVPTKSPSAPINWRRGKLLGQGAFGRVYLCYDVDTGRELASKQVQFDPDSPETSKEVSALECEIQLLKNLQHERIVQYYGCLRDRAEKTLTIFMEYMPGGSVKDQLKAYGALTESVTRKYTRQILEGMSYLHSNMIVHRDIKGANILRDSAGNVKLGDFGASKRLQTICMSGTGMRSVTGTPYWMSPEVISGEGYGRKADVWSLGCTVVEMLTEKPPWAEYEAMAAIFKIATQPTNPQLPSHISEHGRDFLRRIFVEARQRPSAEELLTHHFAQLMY
MEKK2mut PB1 HTS: signal of MEK5 binding to mutant human MEKK2 PB1 domain; 290,000 tested, 0.35% active; bead flow cytometry, Alexa488-MEK5 binding to MEKK2 mutant; percent response, % at 10 µM; AID 1530; in the data active = percent response above about 24%, passing the limit was not always enough
STK33 kinase inh: human STK33 kinase inhibition; 320,000 tested, 0.073% active; purified STK33, MBP phosphorylation, ADP-Glo luminescence; inhibition, % at 10 µM;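 active = inhibition at or above 25%, using the most active replicate where run in duplicate; inactive = inhibition below 25%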
GSK3A inh: inhibitors of human GSK-3 alpha kinase | 320,000 tested, 0.1% active | P49840 | ADP-Glo luminescence, 60 min | inhibition, % at 10 µM;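 active = more than half of replicates show inhibition above 20%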;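 note: GST-tagged GSK-3 alpha with peptide substrate and 25 µM ATP; 0% = DMSO neutral wells and 100% = GW8510 positive control wells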
MEKK2wt PB1 HTS: raises or lowers MEK5 binding to wildtype human MEKK2 PB1 domain | Q9Y2U5 | bead flow cytometry, Alexa488-MEK5 binding to MEKK2 WT; actives lie on both sides | binding response (% of control), % at 10 µM | 290,000 tested, 1.1% active; in the data active = binding response below about 67% or above about 130%
GSK3beta inhib: inhibitors of human GSK3beta kinase; P49841; GST-GSK3beta kinase, ADP-Glo luminescence, 60 min; hits give low values; activity score (negative = inhibition), % at 10 µM; 300,000 tested, 0.038% active;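 active = more than half of replicate wells score below -50%, meaning over 50% inhibition versus plate controls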;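 note: 0% = median DMSO wells and -100% = median GW8510 positive control wells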
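Assay system: GST-tagged human GSK3beta kinase, cell-free; Input: 1.6 ng GSK3beta; Medium: Tris/MgCl2 kinase buffer; Timing: 60 min enzyme reaction, room temperature; Signal: ADP-Glo luminescence quantifying ADP generated by kinase; Evaluation: score relative to plate controls; Benchmarks: DMSO neutral wells and GW8510 at 20 µM as positive.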
MEKK2wt confirm: raises or lowers MEK5 binding to wildtype human MEKK2, retest. shares compounds with MEKK3 PB1 HTS. bead flow cytometry, Alexa488-MEK5 binding to MEKK2 WT; actives lie on both sides. binding response (% of control), % at 10 µM. 5,900 tested, 2.4% active; in the data active = binding response below about 16% or above about 210%; inactive = in between
MEKK2mut confirm: signal of MEK5 binding to mutant human MEKK2, retest; 5,900 tested, 2% active; shares compounds with MEKK3 PB1 HTS; percent response, % at 10 µM; bead flow cytometry, Alexa488-MEK5 binding to MEKK2 mutant; in the data active = percent response mostly above about 71%, no sharp cut-off; inactive = mostly below about 38%;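 note: higher means compound restores mutant binding toward wildtype level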
MEKK3-MEK5 inh: confirmation of inhibitors of MEK5 binding to human MEKK3. shares compounds with MEKK3 PB1 HTS. bead flow cytometry, Alexa488-MEK5 binding to MEKK3; hits give low values. binding response (% of control), % at 10 µM. 5,900 tested, 1.8% active;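 active = binding response below 72% of control, or above a set upper limit, though filed actives all read lower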;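 note: 100% = DMSO only wells and 0% = binding blocked by excess unlabeled MEK5; lower values mean stronger disruption of MEK5 binding to MEKK3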
An asterisk follows results filed as active; . = not tested or not shown; [ ] = another dose, or the depositor's remark. The list is not random: actives were taken first. Their share in the collection is about 2.1%.

SMILES | MEKK3 PB1 HTS | MEKK2mut PB1 HTS | STK33 kinase inh | GSK3A inh | MEKK2wt PB1 HTS | GSK3beta inhib | MEKK2wt confirm | MEKK2mut confirm | MEKK3-MEK5 inh
Cc1ccc2c(Cl)cc(Cl)c(OCC(=O)N3CCCC3)c2n1 | 105.0 | 2.0 | -0.1 | -3.7 | 101.0 | 1.1 | . | . | .
Cc1cccc(C(=O)N[C@H](C(=O)Nc2nc3ccccc3[nH]2)C(C)C)c1 | 132.0* | 5.0 | -1.1 | -1.6 | 120.0 | 1.9 | 99.0 | -5.0 | 102.0
COc1cc(Cl)cc(CN2CCC(CCC(=O)NC3CC3)CC2)c1OC | 100.0 | 3.0 | -0.9 | -0.6 | 105.0 | 0.3 | . | . | .
COc1ccc(CCNC(=O)/C(=C/c2cccnc2)NC(=O)c2ccccc2)cc1 | 128.0* | -1.0 | 0.3 | -0.1 | 101.0 | 2.4 | 96.0 | -11.0 | 101.0
CCn1c(SCC(=O)N/N=C/c2cccs2)nc2ccccc21 | 144.0* | 1.0 | -0.2 | 5.1 | 104.0 | -3.4 | 100.0 | -3.0 | 103.0
COc1ccc(C2/C=C\CN(S(=O)(=O)c3ccc(C)cc3)CC(=O)N2Cc2ccc(F)cc2)cc1 (stereo not given) | 129.0* | 2.0 | -0.9 | -2.0 | 158.0* | -2.8 | 102.0 | 1.0 | 100.0
CC(C)=CC(=O)O[C@@H]1Cc2cc3ccc(=O)oc3cc2OC1(C)C | . | . | 1.0 | -2.3 | . | . | . | . | .
O=[N+]([O-])c1cc(C(F)(F)F)ccc1NCCNC(=S)Nc1ccc(Cl)cc1 | 107.0 | 19.0 | -2.7 | 1.0 | 139.0* | 2.3 | 131.0 | 20.0 | 108.0
C[C@@H]1C[C@H]2[C@@H]3CCC4=CC(=O)C=C[C@]4(C)[C@@]3(F)[C@@H](O)C[C@]2(C)[C@H]1C(=O)CO | 122.0* | 8.0 | 1.4 | 0.8 | 99.0 | 1.4 | 102.0 | 3.0 | 107.0
Cc1oc(-c2cccc(Cl)c2)nc1CN1CCC(C(=O)N2CCN(c3ccccc3F)CC2)CC1 | 106.0 | 25.0 | -0.8 | -0.1 | 140.0* | 2.4 | 141.0 | 28.0 | 109.0
COCCCNC(=S)NNC(=O)c1ccc(S(=O)(=O)N2CCC(C)CC2)cc1 | 109.0 | 0.0 | -0.8 | -0.1 | 105.0 | 2.6 | . | . | .
COC(=O)CCC(=O)OC1(C)C(=O)C2=CN(CCCCO)C(c3ccc(OC)cc3)=CC2=C(Br)C1=O (stereo not given) | 92.0 | -6.0 | 1.7 | -1.1 | 85.0 | 1.7 | . | . | .
COc1cc(NC(=O)C2CCCO2)c(OC)cc1Cl (stereo not given) | 82.0*[inhibitor] | 0.0 | -0.4 | 0.2 | 103.0 | -0.2 | 103.0 | 0.0 | 103.0
N#Cc1ccsc1NC(=O)CN1CCN(S(=O)(=O)c2ccccc2C(F)(F)F)CC1 | 55.0*[inhibitor] | 1.0 | -2.1 | 0.7 | 91.0 | -1.4 | 97.0 | -1.0 | 100.0
COc1ccc(Nc2nc3ccccc3nc2C)cc1 | 2.0*[inhibitor] | -16.0 | -0.3 | 0.3 | 3.0*[inhibitor] | 2.0 | 96.0 | -3.0 | 97.0
CN(C)CCNC(=O)c1ccc2c(=O)n(Cc3ccc(Cl)cc3)c(=S)[nH]c2c1 | 111.0 | 25.0* | -0.1 | -2.4 | 138.0* | -1.1 | 115.0 | 10.0 | 105.0
Cc1ccc(N(C(=O)CCC(=O)Nc2cc(C)on2)C(C(=O)NC2CCCC2)c2ccccc2)cc1 (stereo not given) | 102.0 | -5.0 | -0.6 | 2.4 | 98.0 | 2.2 | . | . | .
Fc1cccc(NC(=S)NCCCN2CCOCC2)c1 | 98.0 | -3.0 | -2.1 | -0.9 | 95.0 | -5.4 | . | . | .
OCCNc1nc(Nc2ccccc2)nc2ccccc12 | 110.0 | 3.0 | 4.0 | 1.3 | 110.0 | -1.7 | . | . | .
C=C(C)C1CC=C(CN2CCC(O)CC2)CC1 (stereo not given) | 98.0 | -1.0 | -2.1 | 0.8 | 99.0 | 1.2 | . | . | .
CCc1c(C)nc2cc(-c3ccc(OC)c(OC)c3)nn2c1N1CCC(C)CC1 | 98.0 | 3.0 | -1.5 | -4.2 | 103.0 | 0.5 | . | . | .
Nc1c2c(nc3ccc(Br)cc13)N(c1ccccc1)CC2 | 104.0 | 6.0 | 0.3 | 7.8 | 117.0 | . | . | . | .
CC(OC(=O)CN1C(=O)NC2(CCCCC2C)C1=O)c1ccccc1 (stereo not given) | . | . | -0.4 | 1.0 | . | . | . | . | .
CCOC(=O)CCC(=O)NCc1ccc2c(c1)cc(C)n2C | 74.0*[inhibitor] | -4.0 | -0.4 | -0.7 | 77.0 | -4.5 | 98.0 | 2.0 | 98.0
Cc1oc(-c2ccc(Cl)cc2)nc1CN1CCC(C(=O)N2CCN(Cc3ccccc3)CC2)CC1 | . | . | -2.1 | 2.2 | . | 3.3 | . | . | .
SMILES | MEKK3 PB1 HTS | MEKK2mut PB1 HTS | STK33 kinase inh | GSK3A inh | MEKK2wt PB1 HTS | GSK3beta inhib | MEKK2wt confirm | MEKK2mut confirm | MEKK3-MEK5 inh
CCN(CC)c1ccc(C=C(c2nnnn2-c2ccc(C)cc2)c2nnnn2-c2ccc(C)cc2)cc1 | 131.0* | 1.0 | 0.0 | -0.3 | 102.0 | 0.8 | 95.0 | 2.0 | 104.0
COc1ccc(S(=O)(=O)NCCSCc2ccco2)cc1Cl | 102.0 | 4.0 | -0.3 | -5.3 | 101.0 | 0.5 | . | . | .
COc1ccccc1-n1c([S-])c(C(=O)Nc2ccccc2C(F)(F)F)[n+]2ccc(C(=O)NCCO)cc12 | 99.0 | -14.0 | 0.5 | 0.6 | 68.0 | 0.1 | . | . | .
CCC1=NN(C(=O)CCc2ccccc2)C(O)(C(F)(F)F)C1 (stereo not given) | 92.0 | -5.0 | -2.5 | -0.7 | 95.0 | 1.1 | . | . | .
O=c1[nH]ncc(NCc2ccc(Cl)cc2)c1Cl | 132.0* | 0.0 | -0.5 | 1.7 | 107.0 | 0.9 | 99.0 | -4.0 | 101.0
COCc1c(C#N)c(NCCc2ccccc2)nc(C)c1[N+](=O)[O-] | 128.0* | 1.0 | 0.4 | 0.1 | 106.0 | 1.8 | -1.0*[inhibitor] | -29.0 | 0.0*
O=C(Nc1ccccn1)c1ccc([N+](=O)[O-])cc1Cl | 103.0 | 14.0 | -2.7 | -1.3 | 113.0 | -0.9 | . | . | .
COc1ccc(NC(=O)Cn2c(-c3ccccc3)cc(C(C)=O)c2C)c(OC)c1 | 90.0 | -12.0 | -1.6 | 3.6 | 79.0 | -2.2 | . | . | .
N=c1n(CCN2CCCCC2)c2ccccc2n1CC(=O)c1ccc(Cl)c(Cl)c1 | 102.0 | 28.0 | 0.3 | 2.1 | 173.0* | 0.7 | 166.0 | 30.0 | 106.0
CCc1cccc2c(C(=O)C(F)(F)F)cn(CC(=O)NCC3CCCO3)c12 (stereo not given) | 105.0 | 4.0 | -1.6 | -1.1 | 107.0 | 2.1 | . | . | .
O=C(NC(=S)Nc1ccc(CN2CCOCC2)cc1)c1cccc([N+](=O)[O-])c1 | 145.0* | -1.0 | 5.3 | -0.9 | 105.0 | -0.6 | 106.0 | 2.0 | 105.0
CC1(OC(=O)CCc2ccccc2)C(=O)C=C2C=C(c3ccc(C#N)cc3)N(CCN3CCOCC3)C=C2C1=O (stereo not given) | 117.0 | 2.0 | -0.5 | 0.0 | 138.0* | 5.2 | 104.0 | 1.0 | 101.0
CCN(CC)CCNC(=O)c1cc2c(-c3ccc(Cl)cc3)nn(C)c2s1 | 109.0 | 21.0 | . | . | 191.0* | -7.3 | 155.0 | 26.0 | 103.0
COc1ccccc1C1c2ccc3ccccc3c2Oc2ncn(CCCO)c(=N)c21 (stereo not given) | 100.0 | 6.0 | 0.0 | 1.9 | 121.0 | -3.2 | . | . | .
CC(C)N(CC(=O)Nc1ccc(Cl)cc1C(F)(F)F)C(=O)CCl | 101.0 | 1.0 | -1.9 | -0.5 | 99.0 | 0.9 | . | . | .
